Reference: ChEMBL document CHEMBL1155720, “Antioxidant principles from Bauhinia tarapotensis” (J Nat Prod, 2001)

What was measured:
Type in all cases: functional
[1] = tested on: Radical scavenging activity; assay: Antioxidant activity assessed as DPPH free radical scavenging activity after 30 mins
In short: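 Pure compound in methanol, 30 µL added to 3 mL of 0.004% DPPH in MeOH. A517 read after 30 min and percent inhibition calculated. IC50 is the concentration scavenging 50% of DPPH radical.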

[2] = Antioxidant activity assessed as trolox equivalents of ABTS radical scavenging activity by TEAC assay
In short: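 ABTS•+ made from 7 mM ABTS in water with 2.45 mM potassium persulfate, kept 12 h in the dark at room temperature. Diluted in PBS pH 7.4 to A734 0.70 and equilibrated at 30 °C. Samples in methanol at 0.3–2 mM, 10 µL added to 1 mL ABTS•+. Percent inhibition of A734 measured against a methanol blank, in triplicate, and plotted against concentration. TEAC is the Trolox concentration giving the same inhibition as 1 mM compound.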

[3] = Antioxidant activity against beta-carotene and linoleic acid assessed asbleaching of beta-carotene at 120 mins by autooxidation assay
In short: (§1)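 β-carotene bleaching (Pratt method): linolenic acid 20 mg and Tween 20 200 mg plus β-carotene 2 mg in 10 mL CHCl3. CHCl3 removed, then 50 mL oxygen-saturated distilled water added. Samples oxidized at 50 °C for 3 h, A470 read at intervals. AA = 100[1 − (A0 − At)/(A00 − A0t)], comparing absorbance at start and at time t with and without compound.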

[4] = Antioxidant activity against beta-carotene and linoleic acid assessed asbleaching of beta-carotene at 60 mins by autooxidation assay; in short: as §1

| SMILES | IC50 [1] | Activity [2] | Activity [3] | Activity [4] |
| --- | --- | --- | --- | --- |
| COc1cc([C@@H]2c3cc(O)c(OC)cc3C[C@H](CO)[C@H]2CO[C@@H]2O[C@H](CO)[C@@H](O)[C@H](O)[C@H]2O)ccc1O | 10.5 µM | 0.826 | -6.2 | -10 |
| O=C(/C=C/c1ccc(O)c(O)c1)OCC(O)(CO)C(O)C(=O)O (stereo not drawn) | – | 0.484 | 20.5 | 25.2 |
| O=C(O)/C=C/c1ccc(O)c(O)c1 | – | 1.26 | – | – |
| C[C@@H]1O[C@@H](O[C@@H]2[C@@H](O)[C@H](OCCc3ccc(O)c(O)c3)O[C@H](COC(=O)/C=C/c3ccc(O)c(O)c3)[C@H]2O)[C@H](O)[C@H](O)[C@H]1O [ISOACTEOSIDE] | 1.3 µM | 1.23 | 7.2 | 24.6 |
| O=c1cc(-c2ccc(O[C@@H]3O[C@H](CO)[C@@H](O)[C@H](O)[C@H]3O)c(O)c2)oc2cc(O)cc(O)c12 | – | 0.445 | 10 | 16.2 |
| O=C1C=C[C@H](O)C[C@@]1(O)CCO (relative stereo) | – | 0.076 | 9.7 | 43 |
| C[C@@H]1O[C@@H](OC[C@H]2O[C@@H](Oc3c(-c4ccc(O)c(O)c4)oc4cc(O)cc(O)c4c3=O)[C@H](O)[C@@H](O)[C@@H]2O)[C@H](O)[C@H](O)[C@H]1O | – | 2.42 | – | – |
| Cc1cc(C(C)(C)C)c(O)c(C(C)(C)C)c1 | – | – | 62.5 | 63.9 |
| O=C(O)c1c[nH]c2ccccc12 | – | 0.092 | -6.5 | -10.1 |
| COc1cc([C@H]2OC[C@]3(O[C@@H]4O[C@H](CO)[C@@H](O)[C@H](O)[C@H]4O)[C@@H](c4ccc(O)c(OC)c4)OC[C@H]23)ccc1O | 20.3 µM | 0.935 | 8.5 | 10.7 |
